Results published in ChEMBL document CHEMBL1909617, “Bioactive dammarane-type saponins from Operculina turpethum” (J Nat Prod, 2011).

Tests used:
[1] = Cytoprotective activity in human embryo L02 cells assessed as inhibition of D-galactosamine-induced cytotoxicity at 6.25 ug/ml treated for 1 hr prior to D-galactosamine challenge measured after 48 hrs by MTT assay relative to control; format: functional
How it was run: (§1)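 L-02 human embryo liver cells in RPMI-1640 with 10% heat-inactivated FBS, penicillin, streptomycin, L-glutamine; seeded 2 × 10^4 cells/mL, grown 24 h at 37 °C, 5% CO2. Fresh medium with compound (diluted from 1 mg/mL DMSO stock) for 1 h, then 5 mM D-GalN for 48 h. MTT read at 570 nm; inhibition (%) = (OD compound − OD GalN control)/(OD blank − OD control) × 100; n = 3, mean ± SD.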

[2] = Cytoprotective activity in human embryo L02 cells assessed as inhibition of D-galactosamine-induced cytotoxicity at 3.13 ug/ml treated for 1 hr prior to D-galactosamine challenge measured after 48 hrs by MTT assay relative to control; format: functional; how it was run: as §1
[3] = Cytotoxicity against human embryo L02 cells assessed as cell viability after 48 hrs by MTT assay; format: cell-based; details: read-out: MTD
How it was run: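 Human embryo liver L-02 cells in RPMI-1640 with 10% heat-inactivated FBS, penicillin, streptomycin and L-glutamine, seeded at 2 × 10^4 cell/mL and grown 24 h at 37 C, 5% CO2. Medium replaced by serial dilutions of compound (from 1 mg/mL DMSO stock), 48 h exposure. MTT added for 4 h, formazan dissolved in DMSO, OD 570 nm. Viability = OD(compound)/OD(control) × 100; maximum nontoxic concentration derived.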

[4] = Cytoprotective activity in human embryo L02 cells assessed as inhibition of D-galactosamine-induced cytotoxicity at 12.5 ug/ml treated for 1 hr prior to D-galactosamine challenge measured after 48 hrs by MTT assay relative to control; format: functional; how it was run: as §1
[5] = Cytoprotective activity in human embryo L02 cells assessed as inhibition of D-galactosamine-induced cytotoxicity at 1.56 ug/ml treated for 1 hr prior to D-galactosamine challenge measured after 48 hrs by MTT assay relative to control; format: functional; how it was run: as §1

Structure (SMILES)	inhibition at 6.25 µg/mL [1] [%]	inhibition at 3.13 µg/mL [2] [%]	MNTC at 48 h [3] [µg/mL]	inhibition at 12.5 µg/mL [4] [%]	inhibition at 1.56 µg/mL [5] [%]
CC(C)[C@]1(CO)CC[C@@](C)([C@H]2[C@H](O)C[C@]3(C)[C@@H]2CC[C@@H]2[C@@]4(C)CC[C@H](O[C@@H]5O[C@H](CO)[C@@H](O)[C@H](O)[C@H]5O[C@@H]5O[C@H](CO)[C@@H](O)[C@H](O)[C@H]5O)C(C)(C)[C@@H]4CC[C@]23C)O1 [OPERCULINOSIDE A]	-14.7	-22.8	12.5	46.7	–
CC(C)[C@]1(CO[C@@H]2O[C@H](CO)[C@@H](O)[C@H](O)[C@H]2O)CC[C@@](C)([C@H]2[C@H](O)C[C@]3(C)[C@@H]2CC[C@@H]2[C@@]4(C)CC[C@H](O[C@@H]5O[C@H](CO)[C@@H](O)[C@H](O)[C@H]5O[C@@H]5O[C@H](CO)[C@@H](O)[C@H](O)[C@H]5O)C(C)(C)[C@@H]4CC[C@]23C)O1 [OPERCULINOSIDE B]	10.4	3.5	100	-6.9	–
CC(C)(O)[C@@H]1CC[C@@](C)([C@H]2[C@H](O)C[C@]3(C)[C@@H]2CC[C@@H]2[C@@]4(C)CC[C@H](O[C@@H]5O[C@H](CO)[C@@H](O)[C@H](O)[C@H]5O[C@@H]5O[C@H](CO)[C@@H](O)[C@H](O)[C@H]5O)C(C)(C)[C@@H]4CC[C@]23C)O1 [OPERCULINOSIDE C]	69.5	16.7	50	44.1	–
CC(C)(O[C@@H]1O[C@H](CO)[C@@H](O)[C@H](O)[C@H]1O)[C@@H]1CC[C@@](C)([C@H]2[C@H](O)C[C@]3(C)[C@@H]2CC[C@@H]2[C@@]4(C)CC[C@H](O[C@@H]5O[C@H](CO)[C@@H](O)[C@H](O)[C@H]5O[C@@H]5O[C@H](CO)[C@@H](O)[C@H](O)[C@H]5O)C(C)(C)[C@@H]4CC[C@]23C)O1 [OPERCULINOSIDE D]	6.3	5.5	100	22.2	–
COc1cc(C2Oc3cc([C@H]4Oc5cc(O)cc(O)c5C(=O)[C@@H]4O)ccc3OC2CO)ccc1O (stereo not given in full) [SILIBININ]	28.2	33.4	6.25	–	10.1
